Assay results of several laboratories.
Protocols differ between the studies behind these lines.

| SMILES | cell line | test | conditions | IC50 [µM] |
| --- | --- | --- | --- | --- |
| O=c1c(O)c(-c2ccc(O)c(O)c2)oc2cc(O)cc(O)c12 | HEp-2 | cell growth or viability, WST-1 | 48 h | 10.9 |
| CC(C)(C=O)Cc1cc(C(C)(C)C)c(O)c(C(C)(C)C)c1 | FaDu | cell growth or viability | 72 h | > 20 |
| Cc1cc(-c2nc(C(=O)Nc3cc4oc(N5CCOCC5)nc4nc3N3CC[C@@H](O)C3)co2)ccn1 | A20 | cell growth or viability | 5 days | 2.45 |
| CCN(CC)CCNC(=O)COc1ccc(OC)cc1 | FaDu | cell growth or viability | 72 h | > 20 |
| O=C(/C=C/c1ccc2ncn(Cc3ccccc3F)c(=O)c2c1)NO | SW-620 | cell growth or viability, SRB | 48 h | 1.12 |
| Cc1ccc(S(=O)(=O)N[C@@H](Cc2ccccc2)C(=O)CCl)cc1 | THP-1 | TNF-α release, inhibitor | 17 h, LPS-stimulated | 1.08 |
| Nc1ncnc2c1ncn2[C@@H]1O[C@H](CO)[C@@H](O)[C@H]1O | HEp-2 | cell growth or viability, WST-1 | 48 h | 49.1 |
| c1ccc2c(-c3nc4ccccc4[nH]3)c3ccccc3cc2c1 | MCF7 | cell growth or viability, MTT | 48 h | 13.2 |
| COc1cc(Nc2nccc(-c3cnn4nc(OC)ccc34)n2)cc(C(F)(F)F)c1 | NCI-H441 | cell growth or viability, ATP luminescence |  | 0.57 |
| CNC[C@H](O)c1ccc(O)c(O)c1 | THP-1 | TNF-α release, inhibitor | 17 h, LPS-stimulated | 0.07 |
| COc1ccc(C(=O)O[C@@H]2CN3Cc4c(cc5c(c4OC)OCO5)[C@@]24C=C[C@H](OC)C[C@@H]34)cc1 | SAOS-2 | cell growth or viability, WST-1 |  | > 10 |
| CCCCc1ccc2[nH]c(NC(=O)OC)nc2c1 | FaDu | cell growth or viability | 72 h | 0.153 |
| CCCn1cnc2ccc(/C=C/C(=O)NO)cc2c1=O | SW-620 | cell growth or viability, SRB | 48 h | 2.7 |
| O=c1c(O)c(-c2ccc(O)cc2)oc2cc(O)cc(O)c12 | HEp-2 | cell growth or viability, WST-1 | 48 h | 30.3 |
| CC(C)[C@H](N)C(=O)N1CCC[C@H]1B(O)O | NOMO-1 | cell growth or viability, ATP luminescence | 5 days | 0.031 |
| Cc1ccc2nc(-c3ccc(Cl)c(Cl)c3)[nH]c2c1 | MCF7 | cell growth or viability, MTT | 48 h | 50.8 |
| N#Cc1ccc(COC[C@H]2O[C@@H](n3c(NCc4ccc(Cl)c(Cl)c4)nc4c(N)ncnc43)[C@H](O)[C@@H]2O)cc1 | FaDu | cell growth or viability | 72 h | > 20 |
| Cc1ccc2nc(-c3c(F)cccc3Cl)[nH]c2c1 | MCF7 | cell growth or viability, MTT | 48 h | > 100 |
| COc1cc2nc(N3CCN(C(=O)c4ccco4)[C@H]4CCCC[C@H]43)nc(N)c2cc1OC (racemic) | FaDu | cell growth or viability | 72 h | 14.1 |
| CC[C@@H](C)[C@H](N)C(=O)N1Cc2ccccc2C1 | NOMO-1 | cell growth or viability, ATP luminescence | 48 h | 4.18 |
| Clc1ccc(Cn2c(-c3ccc(Cl)cc3)nc3ccccc32)cc1 | MCF7 | cell growth or viability, MTT |  | 8.56 |
| O=Cc1ccc(CO)o1 | HEp-2 | cell growth or viability, WST-1 | 48 h | 78.9 |

| SMILES | cell line | test | conditions | IC50 [µM] |
| --- | --- | --- | --- | --- |
| COc1ccc(-c2nc3ccccc3[nH]2)cc1O | MCF7 | cell growth or viability, MTT | 48 h | 29.7 |
| O=c1[nH]cc(S(=O)(=O)Nc2cccc(-c3nnc(-c4cccc(Cl)c4)o3)c2)c(=O)[nH]1 | NCI-H441 | cell growth or viability, MTT | 24 h | 4.29 |
| CCOc1cc(OCC)cc(C(=O)O[C@@H]2CN3Cc4c(cc5c(c4OC)OCO5)[C@@]24C=C[C@H](OC)C[C@@H]34)c1 | SAOS-2 | cell growth or viability, WST-1 |  | 2.8 |
| Nc1ccn([C@@H]2O[C@H](CO)[C@@H](O)C2(F)F)c(=O)n1 | Panc02 | cell growth or viability, CCK-8 | 72 h | 0.0341 |
| Cc1ccc(O)cc1 | B16F0 | cell growth or viability, MTT | 48 h | 1900 |
| Cc1[nH]c2ccccc2c1CCNCc1ccc(/C=C/C(=O)NO)cc1 | C13 | cell growth or viability, crystal violet |  | 0.0093 |
| COc1ccc(CC(C)NCC(O)c2ccc(O)c(NC=O)c2)cc1 (centres unmarked) | THP-1 | TNF-α release, inhibitor | 17 h, LPS-stimulated | 0.006 |
| Nc1ncnc2c1ncn2[C@@H]1O[C@H](CO)[C@@H](O)[C@@H]1O | FaDu | cell growth or viability | 72 h | > 20 |
| CC(C)/N=C1\c2cc(C(N)=O)nc3c(N)c(Cl)c(N)c(c23)N1C | Calu-3 | cell growth or viability |  | 0.77 |
| COc1cccc(C(=O)O[C@@H]2CN3Cc4c(cc5c(c4OC)OCO5)[C@@]24C=C[C@H](OC)C[C@@H]34)c1 | SAOS-2 | cell growth or viability, WST-1 |  | 6.9 |
| N#Cc1cc([N+](=O)[O-])c2sc(C(N)=O)[n+]([O-])c2c1 | THP-1 | TNF-α release, inhibitor, ELISA | 17 h, LPS-stimulated | 1.95 |
| COc1ccc(CCN(C)CCc2ccc(OC)c(OC)c2)cc1OC | FaDu | cell growth or viability | 72 h | > 20 |
| COc1c(C)c(OS(=O)(=O)c2ccc3ccccc3c2)c(C)c(OS(=O)(=O)c2ccc3ccccc3c2)c1C(=O)/C=C/c1ccccc1 | FaDu | cell growth or viability, SRB | 72 h | > 50 |
| CCCC1(C)C(C#N)(C#N)C1(C#N)C#N | THP-1 | TNF-α release, inhibitor | 17 h, LPS-stimulated | 1.15 |
| O=C(/C=C/c1ccc2ncn(CC3CCCCC3)c(=O)c2c1)NO | SW-620 | cell growth or viability, SRB | 48 h | 1.16 |
| CN(C)c1ccc(-c2nc3ccccc3[nH]2)cc1 | MCF7 | cell growth or viability, MTT | 48 h | > 100 |
| CC(C)C[C@H](NC(=O)[C@H](Cc1ccccc1)NC(=O)c1cnccn1)B(O)O | SJSA-1 | cell growth or viability, ATP luminescence |  | 0.011 |
| O=C(/C=C/c1cccc(S(=O)(=O)Nc2ccccc2)c1)NO | SW-620 | cell growth or viability, SRB | 48 h | 3.23 |
| O=[N+]([O-])c1cccc(-c2nc3ccccc3[nH]2)c1 | MCF7 | cell growth or viability, MTT | 48 h | 24.4 |
| CN1C(=O)c2cc(C(N)=O)nc3c(N)c(Cl)c(N)c1c23 | Calu-3 | cell growth or viability |  | 17.6 |
| Clc1ccc(N2CCN(Cc3c[nH]c4ncccc34)CC2)cc1 | FaDu | cell growth or viability | 72 h | > 20 |
| COc1cccc2c1C(=O)c1c(O)c3c(c(O)c1C2=O)C[C@@](O)(C(=O)CO)C[C@@H]3O[C@H]1C[C@H](N)[C@H](O)[C@H](C)O1 | SUM159 | cell growth or viability, MTT | 48 h | 4 |
